Reference: ChEMBL document CHEMBL1154855 (Eur J Med Chem, 2010)
≈ marks a conversion by molar mass, not a printed value.

Tests used:
Escherichia coli = experiment: Antibacterial activity against Escherichia coli after 24 hrs by broth microdilution method; format: functional
In short: (§1)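 Clinical isolates. Each dilution received 100 μl of 0.5 McFarland fresh culture. Solvent (DMSO), growth and standard controls were included. Tubes were incubated at 37 °C for 24 h. MIC is the highest dilution showing no turbidity. Tests were run in triplicate, with at least two repetitions.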

Proteus mirabilis = experiment: Antibacterial activity against Proteus mirabilis after 24 hrs by broth microdilution method; format: functional; in short: as §1
Klebsiella pneumoniae = experiment: Antibacterial activity against Klebsiella pneumoniae after 24 hrs by broth microdilution method; format: functional; in short: as §1
Streptococcus viridans = experiment: Antibacterial activity against Streptococcus viridans after 24 hrs by broth microdilution method; format: functional; in short: as §1
[1] = tested on: Mammalian orthoreovirus 1; experiment: Antiviral activity against Reovirus 1 infected in african green monkey Vero cells assessed as protection from virus-induced cytopathogenicity after 6 to 7 days by MTT assay; format: functional, organism-based; conditions: Mammalian orthoreovirus 1, Vero
Human alphaherpesvirus 2 = experiment: Antiviral activity against Herpes simplex virus 2 G infected in HEL cells assessed as protection from virus-induced cytopathogenicity after 2 to 3 days by MTT assay; format: functional, organism-based; conditions: Human alphaherpesvirus 2, strain G
Influenza A virus [2] = experiment: Antiviral activity against Influenza A virus H1N1 infected in MDCK cells assessed as protection from virus-induced cytopathogenicity after 6 to 7 days by MTT assay; format: functional, organism-based
[3] = tested on: Vesicular stomatitis virus; experiment: Antiviral activity against VSV infected in human HeLa cells assessed as protection from virus-induced cytopathogenicity after 1 to 2 days by MTT assay; format: functional, organism-based
[4] = Cytotoxicity against HIV2 ROD infected human MT4 cells by MTT assay; format: cell-based; conditions: MT4 cells infected with HIV-2 ROD
In short: (§2)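 MT-4 cells (3 × 10^4 per well) were cultured in microdilution trays with various concentrations of compound, then incubated 5 days at 37 °C, and viable cell number was read by MTT.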

Influenza A virus [5] = experiment: Antiviral activity against Influenza A virus H3N2 infected in MDCK cells assessed as protection from virus-induced cytopathogenicity after 6 to 7 days by MTT assay; format: functional, organism-based
Human respirovirus 3 = experiment: Antiviral activity against PIV 3 infected in african green monkey Vero cells assessed as protection from virus-induced cytopathogenicity after 6 to 7 days by MTT assay; format: functional, organism-based; conditions: Human respirovirus 3, Vero
[6] = Cytotoxicity against HIV1 3B-infected human MT4 cells by MTT assay; format: cell-based; conditions: MT4 cells infected with HIV-1 3B; in short: as §2
Influenza B virus = experiment: Antiviral activity against Influenza B virus infected in MDCK cells assessed as protection from virus-induced cytopathogenicity after 6 to 7 days by MTT assay; format: functional, organism-based
Sindbis virus = experiment: Antiviral activity against Sindbis virus infected in african green monkey Vero cells assessed as protection from virus-induced cytopathogenicity after 2 to 3 days by MTT assay; format: functional, organism-based
[7] = tested on: Human immunodeficiency virus 1; experiment: Antiviral activity against HIV1 3B-infected in human MT4 cells assessed as protection from virus-induced cytopathogenicity after 5 days by MTT assay; format: functional, organism-based; conditions: Human immunodeficiency virus 1, 3B, MT4, 120 h
In short: (§3)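 MT-4 cells at 3 × 10^4 per well were infected with HIV (IIIB or ROD) at 50% cell culture infective doses. Graded compound concentrations were added immediately after infection. Plates were incubated for 5 days at 37 °C and viable cells were counted by MTT.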

[8] = tested on: Vesicular stomatitis virus; experiment: Antiviral activity against VSV infected in HEL cells assessed as protection from virus-induced cytopathogenicity after 1 to 2 days by MTT assay; format: functional, organism-based
[9] = tested on: Human immunodeficiency virus 2; experiment: Antiviral activity against HIV2 ROD infected in human MT4 cells assessed as protection from virus-induced cytopathogenicity after 5 days by MTT assay; format: functional, organism-based; conditions: Human immunodeficiency virus 2, ISOLATE ROD, MT4, 120 h; in short: as §3
[10] = tested on: Respiratory syncytial virus; experiment: Antiviral activity against Respiratory syncytial virus infected in human HeLa cells assessed as protection from virus-induced cytopathogenicity after 4 days by MTT assay; format: functional, organism-based; conditions: 96 h
Punta Toro virus = experiment: Antiviral activity against Punta Toro virus infected in african green monkey Vero cells assessed as protection from virus-induced cytopathogenicity by MTT assay; format: functional, organism-based
Feline coronavirus = experiment: Antiviral activity against Feline coronavirus infected in cat CRFK cells assessed as protection from virus-induced cytopathogenicity by MTT assay; format: functional, organism-based; conditions: Alphacoronavirus 1, CRFK
HeLa [11] = experiment: Cytotoxicity against Human coxsackievirus B4 infected human HeLa cells by trypan blue exclusion method; format: cell-based; conditions: hela
In short: (§4)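 Uninfected confluent cultures were run in parallel with the infected cultures. Medium was replaced by 1 ml maintenance medium with serial compound concentrations; cell controls received no compound. Cultures were incubated at 37 °C. After 2 and 7 days, compound was withdrawn and viability was determined by trypan blue exclusion.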

Felid alphaherpesvirus 1 = experiment: Antiviral activity against Feline herpesvirus infected in cat CRFK cells assessed as protection from virus-induced cytopathogenicity by MTT assay; format: functional, organism-based; conditions: Felid alphaherpesvirus 1, CRFK
HEL [12] = experiment: Cytotoxicity against Herpes simplex virus 2 G infected HEL cells by trypan blue exclusion method; format: cell-based; conditions: human, hel; in short: as §4
MDCK = experiment: Cytotoxicity against Influenza B virus infected MDCK cells by trypan blue exclusion method; format: cell-based, Canis lupus familiaris; conditions: dog
HEL [13] = experiment: Cytotoxicity against Vaccinia virus infected HEL cells by trypan blue exclusion method; format: cell-based; conditions: human, hel; in short: as §4
HEL [14] = experiment: Cytotoxicity against Herpes simplex virus 1 KOS infected HEL cells by trypan blue exclusion method; format: cell-based; conditions: human, hel; in short: as §4
Vero [15] = experiment: Cytotoxicity against Reovirus 1 infected african green monkey Vero cells by trypan blue exclusion method; format: cell-based; conditions: chlorocebus sabaeus, vero; in short: as §4
[16] = Cytotoxicity against Feline herpesvirus infected cat CRFK cells by trypan blue exclusion method; format: cell-based, Felis catus; conditions: crfk; in short: as §4
Human alphaherpesvirus 1 [17] = experiment: Antiviral activity against acyclovir-sensitive Herpes simplex virus 1 KOS infected in HEL cells assessed as protection from virus-induced cytopathogenicity after 2 to 3 days by MTT assay; format: functional, organism-based; conditions: Human alphaherpesvirus 1, KOS
HeLa [18] = experiment: Cytotoxicity against Respiratory syncytial virus infected human HeLa cells by trypan blue exclusion method; format: cell-based; conditions: hela; in short: as §4
HEL [19] = experiment: Cytotoxicity against VSV infected HEL cells by trypan blue exclusion method; format: cell-based; conditions: human, hel; in short: as §4
HEL [20] = experiment: Cytotoxicity against acyclovir-sensitive Herpes simplex virus 1 KOS infected HEL cells by trypan blue exclusion method; format: cell-based; conditions: human; in short: as §4
Vero [21] = experiment: Cytotoxicity against Human coxsackievirus B4 infected african green monkey Vero cells by trypan blue exclusion method; format: cell-based; conditions: chlorocebus sabaeus, vero; in short: as §4
Human alphaherpesvirus 1 [22] = experiment: Antiviral activity against Herpes simplex virus 1 KOS infected in HEL cells assessed as protection from virus-induced cytopathogenicity after 2 to 3 days by MTT assay; format: functional, organism-based; conditions: Human alphaherpesvirus 1, KOS
Vero [23] = experiment: Cytotoxicity against PIV 3 infected african green monkey Vero cells by trypan blue exclusion method; format: cell-based; conditions: chlorocebus sabaeus, vero; in short: as §4
Coxsackievirus B4 [24] = experiment: Antiviral activity against Human coxsackievirus B4 infected in african green monkey Vero cells assessed as protection from virus-induced cytopathogenicity after 2 days by MTT assay; format: functional, organism-based; conditions: Enterovirus B, 48 h
Vero [25] = experiment: Cytotoxicity against Sindbis virus infected african green monkey Vero cells by trypan blue exclusion method; format: cell-based; conditions: chlorocebus sabaeus, vero; in short: as §4
Coxsackievirus B4 [26] = experiment: Antiviral activity against Human coxsackievirus B4 infected in human HeLa cells assessed as protection from virus-induced cytopathogenicity after 2 days by MTT assay; format: functional, organism-based; conditions: Enterovirus B, 48 h
HeLa [27] = experiment: Cytotoxicity against VSV infected human HeLa cells by trypan blue exclusion method; format: cell-based; conditions: hela; in short: as §4
[28] = Escherichia coli, 24 h, read-out: MIC
[29] = Proteus mirabilis, 24 h, read-out: MIC
[30] = Klebsiella pneumoniae, 24 h, read-out: MIC

## CCCCCCCCCCCCCCCC(=O)Oc1ccc(/C=C/C(=O)CC(=O)/C=C/c2ccc(OC(=O)CCCCCCCCCCCCCCC)c(OC)c2)cc1OC
Escherichia coli; [28]
  MIC: 0.53 µM (≈ 0.448 µg/mL)
Proteus mirabilis; [29]
  MIC: 0.53 µM (≈ 0.448 µg/mL)
Klebsiella pneumoniae; [30]
  MIC: 0.53 µM (≈ 0.448 µg/mL)

## GENTAMICIN SULFATE
Escherichia coli
  MIC: > 1.73 µM
Proteus mirabilis
  MIC: > 1.73 µM
Streptococcus viridans
  MIC: > 1.73 µM
Klebsiella pneumoniae
  MIC: > 1.73 µM

## CCCCCCCCCC(=O)Oc1ccc(/C=C/C(=O)CC(=O)/C=C/c2ccc(OC(=O)CCCCCCCCC)c(OC)c2)cc1OC
[1]
  EC50: > 0.147 µM
Human alphaherpesvirus 2
  EC50: > 0.147 µM
Influenza A virus [2]
  EC50: > 0.147 µM
[3]
  EC50: 0.147 µM
[4]
  CC50: > 0.079 µM
Influenza A virus [5]
  EC50: > 0.147 µM
Human respirovirus 3
  EC50: > 0.147 µM
[6]
  CC50: > 0.081 µM
Influenza B virus
  EC50: > 0.147 µM
Sindbis virus
  EC50: > 0.147 µM
[7]
  IC50: 0.081 µM
[8]
  EC50: > 0.147 µM
[9]
  IC50: 0.079 µM
[10]
  EC50: > 0.147 µM
Punta Toro virus
  EC50: > 0.147 µM
Feline coronavirus
  EC50: > 0.029 µM

## COc1cc(/C=C/C(=O)CC(=O)/C=C/c2ccc(OC(=O)CCC(NC(=O)c3ccc(NCc4cnc5nc(N)[nH]c(=O)c5n4)cc3)C(=O)O)c(OC)c2)ccc1OC(=O)CCC(NC(=O)c1ccc(NCc2cnc3nc(N)[nH]c(=O)c3n2)cc1)C(=O)O (configuration not stated)
HeLa [11]
  CC50: > 0.082 µM
Felid alphaherpesvirus 1
  EC50: > 0.03 µM
Escherichia coli; [28]
  MIC: 0.27 µM (≈ 0.328 µg/mL)
[1]
  EC50: > 0.082 µM
HEL [12]
  CC50: > 0.082 µM
Proteus mirabilis; [29]
  MIC: 0.54 µM (≈ 0.656 µg/mL)
MDCK
  CC50: 0.082 µM
Human alphaherpesvirus 2
  EC50: > 0.082 µM
Influenza A virus [2]
  EC50: > 0.082 µM
[3]
  EC50: > 0.082 µM
HEL [13]
  CC50: > 0.082 µM
HEL [14]
  CC50: > 0.082 µM
[4]
  CC50: > 0.046 µM
Influenza A virus [5]
  EC50: > 0.082 µM
Vero [15]
  CC50: > 0.082 µM
Human respirovirus 3
  EC50: > 0.082 µM
Streptococcus viridans; Streptococcus viridans, 24 h, read-out: MIC
  MIC: 0.27 µM (≈ 0.328 µg/mL)
[6]
  CC50: > 0.036 µM
[16]
  CC50: 0.011 µM
Human alphaherpesvirus 1 [17]
  EC50: > 0.082 µM
HeLa [18]
  CC50: > 0.082 µM
HEL [19]
  CC50: > 0.082 µM
Influenza B virus
  EC50: > 0.082 µM
HEL [20]
  CC50: > 0.082 µM
Sindbis virus
  EC50: > 0.082 µM
Vero [21]
  CC50: > 0.082 µM
[7]
  IC50: 0.036 µM
Human alphaherpesvirus 1 [22]
  EC50: > 0.082 µM
Vero [23]
  CC50: > 0.082 µM
[8]
  EC50: > 0.082 µM
Coxsackievirus B4 [24]
  EC50: > 0.082 µM
[9]
  IC50: 0.046 µM
[10]
  EC50: > 0.082 µM
Vero [25]
  CC50: > 0.082 µM
Punta Toro virus
  EC50: > 0.082 µM
Feline coronavirus
  EC50: > 0.03 µM
Coxsackievirus B4 [26]
  EC50: > 0.082 µM
HeLa [27]
  CC50: > 0.082 µM
Klebsiella pneumoniae; [30]
  MIC: 0.27 µM (≈ 0.328 µg/mL)
